ChEMBL document CHEMBL4715728, “New bifunctional antioxidant/σ1 agonist ligands: Preliminary chemico-physical and biological evaluation” (Bioorg Med Chem, 2016)
The source made the active and inactive calls. The calls are words filed in the database; no cut-off is given here.

How the values were obtained:
[1] = Stability of compound in human plasma assessed as rate of compound hydrolysis by HPLC-UV assay; type: ADME, cell-free
Summary of the method: (§1)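 Citrated human or rat plasma diluted to 80% with 0.02 M phosphate buffer pH 7.4, 37 °C with shaking. Compound added from a 1 mg/ml acetonitrile stock. Aliquots deproteinized with 0.01 M HCl in methanol, centrifuged, and analyzed by HPLC-UV (C8 column, KH2PO4/methanol pH 2.5, 220 nm). Remaining intact compound plotted against time. Three experiments.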

[2] = Cytotoxicity against Sprague-Dawley rat Cerebral cortex neuron assessed as LDH activity at 1 uM incubated for 24 hrs by LDH assay (reference value: […]); type: tissue-based
Summary of the method: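 Primary fetal rat cortical neurons, matured 8 days on poly-D-lysine, exposed 24 h at 37 °C to compound (0.1–100 µM; DMSO 0.5% or water vehicle). LDH released into 100 µl culture medium was measured by kit as the rate of NAD+ reduction (absorbance increase at 490 nm). Positive control was mitomycin C. Four independent experiments.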

Cavia porcellus = organism: Cavia porcellus; experiment: Selectivity ratio of Ki for displacement of [3H]-DTG from sigma2 receptor in guinea pig brain membrane to Ki for displacement of [3H]-(+)-pentazocine from sigma1 receptor in guinea pig brain membrane; type: cell membranes
[3] = Stability of compound in rat plasma assessed as rate of compound hydrolysis by HPLC-UV assay; type: ADME, cell-free; summary of the method: as §1
[4] = Antioxidant activity in Sprague-Dawley rat Cerebral cortex neuron assessed as total antioxidant capacity by measuring trolox equivalents at 25 uM after 24 hrs; type: functional
Summary of the method: (§2)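 Primary cerebral cortex neurons from rat fetuses, grown on poly-D-lysine in neurobasal medium with fetal calf serum (5% CO2, 37 °C), tested after 8 days in culture. Compounds in DMSO (0.5%) or sterile water were added and incubated 24 h at 37 °C. Cells were washed in ice-cold PBS and homogenized in 0.9% saline. Intracellular TAC (Trolox equiv.) and TOS (H2O2 equiv.) were read by kit. Ascorbic acid 10 µM (TAC) and H2O2 25 µM (TOS) served as positive controls. Four independent experiments.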

[5] = Stability of compound in fasted state stimulated intestinal fluid at pH 1.3 assessed as rate of compound hydrolysis in presence of 40 mg/ml pepsin by HPLC-UV assay; type: ADME; details: isolated protein
Summary of the method: (§3)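 HCl buffer with pepsin or phosphate buffer with pancreatin (10 or 40 mg/ml), preincubated at 37 °C. Drug stock (50 µM in ethanol/fasted state intestinal fluid 1:9) added and shaken at 37 °C, 650 rpm. Samples quenched with ice-cold acetonitrile containing 0.5% formic acid, centrifuged at 2 °C, and the supernatant assayed by HPLC-UV. Three experiments.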

[6] = Cytotoxicity against Sprague-Dawley rat Cerebral cortex neuron assessed as cell viability at 100 uM incubated for 24 hrs by MTT assay relative to control; type: tissue-based; details: cerebral cortex neurons, read-out: Activity
Summary of the method: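 Primary fetal rat cortical neurons, matured 8 days, treated 24 h at 37 °C with compound (0.1–100 µM; 0.5% DMSO or water vehicle). MTT 0.7 mg/ml was then added for 30 min at 37 °C, and formazan was extracted with isopropanol/formic acid (95:5) and read at 560 nm. Untreated control was set as 100% viability. Four independent experiments.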

[7] = Antioxidant activity in Sprague-Dawley rat Cerebral cortex neuron assessed as total oxidative stress level by measuring H2O2 equivalents at 0.1 uM after 24 hrs (reference value: 2.3 +/- 0.3 umol/L); type: functional; summary of the method: as §2
[8] = Stability of compound in phosphate buffer at pH 7.4 assessed as rate of compound hydrolysis by HPLC-UV assay; type: physicochemical
Summary of the method: (§4)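 Chemical hydrolysis in 0.02 M HCl buffer pH 1.3 (non-enzymatic simulated gastric fluid) or 0.02 M phosphate buffer pH 7.4, each containing 20% acetonitrile, at 37 °C. Started by adding the 10^-4 M acetonitrile stock. Samples taken over time and analyzed by HPLC-UV at 220 nm. Rate constants are means of triplicates.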

Mus musculus [9] = experiment: In vivo agonist activity at sigma 1 receptor in Swiss […] mouse assessed as modulation of morphine-induced analgesic effect by measuring tail flick latency at 1 mg/kg, ip preincubated for 45 mins followed by morphine treatment after 90 mins by radiant heat tail-flick method; type: functional, organism-based; details: time 135.0 min
Mus musculus [10] = experiment: In vivo agonist activity at sigma 1 receptor in Swiss […] mouse assessed as modulation of morphine-induced analgesic effect by measuring tail flick latency at 1 mg/kg, ip measured after 90 mins by radiant heat tail-flick method; type: functional, organism-based
[11] = Stability of compound in fasted state stimulated intestinal fluid at pH 7.4 assessed as rate of compound hydrolysis in presence of 10 mg/ml pancreatin by HPLC-UV assay; type: ADME; details: simulated gi fluid; summary of the method: as §3
[12] = molecular target: Sigma non-opioid intracellular receptor 1 (Cavia porcellus, UniProt Q60492); experiment: Displacement of [3H]-(+)-pentazocine from sigma1 receptor in guinea pig brain membrane incubated for 150 mins by liquid scintillation counting method; type: cell membranes
Summary of the method: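 Guinea pig brain membranes (500 µg protein) in 50 mM Tris-HCl pH 7.4 with 3 nM [3H]-(+)-pentazocine. […] Incubated 150 min at 37 °C, then filtered on PEI-soaked GF/B filters and counted by scintillation. Ki obtained by EBDA/LIGAND; three determinations.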

[13] = Stability of compound in fasted state stimulated intestinal fluid at pH 7.4 assessed as rate of compound hydrolysis in presence of 40 mg/ml pancreatin by HPLC-UV assay; type: ADME; details: simulated gi fluid; summary of the method: as §3
[14] = Stability of compound in phosphate buffer at pH 7.4 assessed as compound half life by HPLC-UV assay; type: physicochemical; summary of the method: as §4
[15] = Antioxidant activity in Sprague-Dawley rat Cerebral cortex neuron assessed as total antioxidant capacity by measuring trolox equivalents at 100 uM after 24 hrs; type: functional; summary of the method: as §2
[16] = Antioxidant activity in Sprague-Dawley rat Cerebral cortex neuron assessed as total oxidative stress level by measuring H2O2 equivalents at 25 uM after 24 hrs (reference value: 2.3 +/- 0.3 umol/L); type: functional; summary of the method: as §2
[17] = Displacement of [3H]-DTG from Sigma 2 receptor in guinea pig brain membrane incubated for 120 mins in presence of sigma1 blocker (+)-SKF-10047 by liquid scintillation counting method; type: cell membranes, Cavia porcellus

Sigma non-opioid intracellular receptor 1, sequence (Q60492 whole entry): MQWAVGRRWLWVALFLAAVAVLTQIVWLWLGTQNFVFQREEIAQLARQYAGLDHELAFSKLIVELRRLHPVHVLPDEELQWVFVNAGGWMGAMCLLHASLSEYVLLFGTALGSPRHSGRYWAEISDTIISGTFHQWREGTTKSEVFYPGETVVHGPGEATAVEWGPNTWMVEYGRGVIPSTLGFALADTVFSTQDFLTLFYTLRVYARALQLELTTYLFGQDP

SMILES | Drug degradation [1] [h⁻¹] | Activity [2] [mU/ml] | Ratio Ki (Cavia porcellus) | Drug degradation [3] [h⁻¹] | TAC [4] [mmol/L] | Drug degradation [5] [h⁻¹] | viability at 24 h, 100 µM [6] [%] | Activity [7] [µmol/L] | Drug degradation [8] [h⁻¹] | Activity (Mus musculus [9]) | Activity (Mus musculus [10]) | Drug degradation [11] [h⁻¹] | Ki [12] [nM] | Drug degradation [13] [h⁻¹] | half-life [14] [h] | TAC [15] [mmol/L] | Activity [16] [µmol/L] | Ki [17] [nM]
O=C(CCCCC1CCSS1)N1CCN(Cc2ccc(F)cc2)CC1 (centres undefined) | 0.165 | 0.28 | 448 | 0.237 | 13.9 | 0.019 | 96.7 | 0.4 | 0.009 | Active | inactive | 0.009 | 2.9 | 0.021 | 81 | 11.1 | 0.5 | 1300
O=C(CCCCC1CCSS1)OC1CCN(Cc2ccc(F)cc2)CC1 (centres undefined) | 0.856 | 0.3 | 1580 | 1.238 | 12.6 | 1.019 | 95.6 | 0.4 | 0.019 | Active | inactive | – | 4.1 | – | 38 | 12.4 | 0.4 | 6500
COc1ccc(CN2CCN(C(=O)CCCCC3CCSS3)CC2)cc1 (centres undefined) | 0.13 | 0.3 | 432 | 0.168 | 11.3 | 0.029 | 89.3 | 0.4 | 0.003 | – | – | 0.011 | 5.7 | 0.017 | 238 | 10.8 | 0.5 | 2460
O=C(CCCCC1CCSS1)OC1CCN(Cc2ccccc2)CC1 (centres undefined) | 1.61 | 0.26 | – | – | 13.8 | 0.028 | 97.8 | 0.5 | 0.017 | Active | inactive | 2.389 | – | 7.615 | 40.5 | 12.5 | 0.5 | –
COc1ccc(CN2CCC(OC(=O)CCCCC3CCSS3)CC2)cc1 (centres undefined) | 1.14 | 0.29 | 484 | 1.506 | 11.4 | 0.031 | 91.2 | 0.5 | 0.019 | – | – | 0.249 | 3.1 | 0.245 | 37 | 10.7 | 0.5 | 1500
O=C(CCCCC1CCSS1)N1CCN(Cc2ccccc2)CC1 (centres undefined) | 0.39 | 0.32 | – | – | 12.9 | 0.01 | 95.4 | 0.5 | 0.013 | Active | inactive | 0.031 | – | 0.072 | 53.8 | 14.6 | 0.5 | –
